Experimental data as given in ChEMBL document CHEMBL1134951, “Substituted uracil derivatives as potent inhibitors of poly(ADP-ribose)polymerase-1 (PARP-1)” (Bioorg Med Chem Lett, 2002).
Converted amounts (≈) assume the structure as drawn. “And” between values parts separate entries of the source, which are not always exact repeats. Identical values can stand only once.

Key:
[1] = biological target: T1, Poly [ADP-ribose] polymerase 1 (Homo sapiens, UniProt P09874); experiment: Inhibitory activity against human recombinant PARP-1
T1 sequence (P09874 whole entry): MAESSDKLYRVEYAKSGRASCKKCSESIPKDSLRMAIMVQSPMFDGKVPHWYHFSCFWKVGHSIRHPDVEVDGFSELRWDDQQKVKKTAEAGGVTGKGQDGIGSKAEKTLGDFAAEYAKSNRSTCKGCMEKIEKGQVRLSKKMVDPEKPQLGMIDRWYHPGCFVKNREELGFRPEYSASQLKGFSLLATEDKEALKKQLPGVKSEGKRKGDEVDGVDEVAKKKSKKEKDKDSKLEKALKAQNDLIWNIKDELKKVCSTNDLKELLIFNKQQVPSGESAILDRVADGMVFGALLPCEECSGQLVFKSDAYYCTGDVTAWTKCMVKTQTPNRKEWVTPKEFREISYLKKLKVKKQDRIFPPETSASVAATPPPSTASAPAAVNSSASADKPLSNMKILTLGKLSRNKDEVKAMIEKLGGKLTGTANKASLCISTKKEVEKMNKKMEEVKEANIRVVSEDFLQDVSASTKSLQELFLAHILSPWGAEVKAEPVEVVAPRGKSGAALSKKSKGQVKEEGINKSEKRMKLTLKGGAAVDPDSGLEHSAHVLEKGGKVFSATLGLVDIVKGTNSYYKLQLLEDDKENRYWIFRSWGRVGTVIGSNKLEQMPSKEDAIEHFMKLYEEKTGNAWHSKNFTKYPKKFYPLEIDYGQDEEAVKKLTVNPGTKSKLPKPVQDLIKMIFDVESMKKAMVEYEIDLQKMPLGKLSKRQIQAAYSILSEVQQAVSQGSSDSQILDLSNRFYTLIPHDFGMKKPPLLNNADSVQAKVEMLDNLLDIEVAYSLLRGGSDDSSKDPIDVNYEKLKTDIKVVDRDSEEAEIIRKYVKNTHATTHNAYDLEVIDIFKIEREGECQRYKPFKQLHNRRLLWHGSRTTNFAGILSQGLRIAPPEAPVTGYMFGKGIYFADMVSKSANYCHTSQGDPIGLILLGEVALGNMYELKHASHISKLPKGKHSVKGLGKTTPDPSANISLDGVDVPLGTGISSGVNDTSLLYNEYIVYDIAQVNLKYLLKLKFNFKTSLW

[2] = Clearance was determined by administering the compound intravenously at a dose of 1 mg/kg in male wistar rat; format: ADME, organism-based; parameters: dose 1 mg/kg, route intravenous; settings: in vivo, iv
[3] = Area under the curve was determined by administering the compound at a dose of 1 mg/kg intravenously in male wistar rat; format: ADME, organism-based; parameters: dose 1 mg/kg, route intravenous; settings: in vivo, iv
[4] = Half life was determined by administering the compound intravenously at a dose of 1 mg/kg in male wistar rat; format: ADME, organism-based; parameters: dose 1 mg/kg, route intravenous; settings: in vivo, iv
Rattus norvegicus = experiment: Volume at steady state distribution by administering the compound intravenously at a dose of 1 mg/kg in male wistar rat was determined; format: ADME, organism-based; parameters: dose 1 mg/kg, route intravenous; settings: in vivo, iv
[5] = biological target: T1, Poly [ADP-ribose] polymerase 1; experiment: Concentration required to inhibit human recombinant Poly (ADP-ribose) polymerase 1 was determined using dose-response inhibition
Method in brief: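 Purified recombinant human PARP-1 from a baculovirus (Bac-To-Bac) expression system. It ran 10 min at rt and was stopped with ice-cold 10% TCA. Precipitate was filtered, washed with ethanol and dried, then counted by scintillation. Read-out: IC50.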

[6] = Solubility in phosphate buffered saline (1% DMSO) at pH 6.5 (24 hr equilibration); format: physicochemical; settings: buffer

| Compound | IC50 [1] | further results |
| --- | --- | --- |
| O=C(CCCCCn1c2c(c(=O)[nH]c1=O)CSCC2)NCC(=O)N1CCN(c2ncccn2)CC1 | 250 nM |  |
| O=C(CCn1c2c(c(=O)[nH]c1=O)CCCC2)NCC(=O)c1ccccc1 | 450 nM |  |
| O=C(CCn1c2c(c(=O)[nH]c1=O)CCCC2)NCC(=O)N1CCN(c2ncccn2)CC1 | 90 nM |  |
| O=C(CCn1c2c(c(=O)[nH]c1=O)CSCC2)NCC(=O)N1CCN(c2ncccn2)CC1 |  | clearance [2]: 33.5 mL/min/kg; AUC [3]: 520 ng·h/mL; half-life [4]: 12 min; Vss (Rattus norvegicus): 0.31 L/kg |
| O=C(CCn1c2c(c(=O)[nH]c1=O)CSCC2)NCC(=O)c1cccc(-c2ccccc2)c1 | 70 nM |  |
| O=C(CCn1c2c(c(=O)[nH]c1=O)CSCC2)NCC(=O)c1ccc(-c2cccnc2)cc1 | 12 nM |  |
| O=C(CCn1c2c(c(=O)[nH]c1=O)CSCC2)NCC(=O)c1ccc(Oc2ccccc2)cc1 | 30 nM |  |
| O=C(CCn1c2c(c(=O)[nH]c1=O)CSCC2)NCC(=O)c1ccc(-c2cncnc2)cc1 | 25 nM |  |
| O=C(CCn1c2c(c(=O)[nH]c1=O)CSCC2)NCC(=O)N1CCN(c2cccnn2)CC1 | 20 nM |  |
| O=C(CCn1c2c(c(=O)[nH]c1=O)CSCC2)NCC(=O)N1CCN(c2ncncn2)CC1 | 50 nM |  |
| COc1ccc(N2CCN(C(=O)CNC(=O)CCn3c4c(c(=O)[nH]c3=O)CSCC4)CC2)cc1 | 20 nM and 25 nM | clearance [2]: > 75 mL/min/kg; AUC [3]: 160 ng·h/mL; half-life [4]: 12 min; Vss (Rattus norvegicus): 1.01 L/kg |
| O=C(CCn1c2c(c(=O)[nH]c1=O)CSCC2)NCC(=O)c1ccc(-c2ccccc2)cc1 | 20 nM |  |
| O=C(CCn1c2c(c(=O)[nH]c1=O)CSCC2)NCC(=O)N1CCN(c2cc(C(F)(F)F)ccn2)CC1 | 20 nM | clearance [2]: 36.8 mL/min/kg; AUC [3]: 450 ng·h/mL; half-life [4]: 18 min; Vss (Rattus norvegicus): 0.42 L/kg |
| Nc1cccc(-c2ccc(C(=O)CNC(=O)CCn3c4c(c(=O)[nH]c3=O)CSCC4)cc2)c1 | 20 nM |  |
| O=C(CCn1c2c(c(=O)[nH]c1=O)CSCC2)NCC(=O)c1ccc(-c2cccnn2)cc1 | 25 nM | clearance [2]: 27.3 mL/min/kg; AUC [3]: 610 ng·h/mL; half-life [4]: 18 min; Vss (Rattus norvegicus): 0.27 L/kg |
| O=C(CCn1c2c(c(=O)[nH]c1=O)CSCC2)NCC(=O)c1ccc(N2CCCC2)cc1 | 12 nM |  |
| O=C(CCn1c2c(c(=O)[nH]c1=O)CSCC2)NCC(=O)c1ccc(OC(=O)c2ccccc2)cc1 | 30 nM |  |
| O=C(CCn1c2c(c(=O)[nH]c1=O)CSCC2)NCC(=O)c1ccc(OC(F)F)cc1 | 30 nM |  |
| O=C(CCn1c2c(c(=O)[nH]c1=O)CSCC2)NCC(=O)N1CCN(c2ccncc2)CC1 | 40 nM |  |
| O=C(CCn1c2c(c(=O)[nH]c1=O)COCC2)NCC(=O)N1CCN(c2ncccn2)CC1 | 800 nM |  |
| CC(CC(=O)NCC(=O)c1ccc2ccccc2c1)n1c2c(c(=O)[nH]c1=O)CCCC2 (stereo not given) | > 5000 nM |  |

| Compound | IC50 [1] | further results |
| --- | --- | --- |
| CN(CC(=O)c1ccc2ccccc2c1)C(=O)CCn1c2c(c(=O)[nH]c1=O)CCCC2 | 400 nM |  |
| O=C(CCn1c2c(c(=O)[nH]c1=O)CC=CCC2)NCC(=O)N1CCN(c2ncccn2)CC1 | 900 nM |  |
| O=C(CCn1c2c(c(=O)[nH]c1=O)CSCC2)NCC(=O)c1ccc(Cl)cc1 | 60 nM |  |
| O=C(Cn1c2c(c(=O)[nH]c1=O)CSCC2)NCCC(=O)N1CCN(c2ncccn2)CC1 | 60 nM |  |
| COc1ccc(-c2ccc(C(=O)CNC(=O)CCn3c4c(c(=O)[nH]c3=O)CSCC4)cc2)cc1 | 15 nM |  |
| O=C(CCn1c2c(c(=O)[nH]c1=O)CSCC2)NCC(=O)c1ccc(-c2ccncc2)cc1 | 15 nM |  |
| O=C(CCn1c2c(c(=O)[nH]c1=O)CSCC2)NCC(=O)c1ccc(Br)cc1 | 15 nM |  |
| O=C(CCn1c2c(c(=O)[nH]c1=O)CCCC2)NCC(=O)N1CCN(c2ccccc2)CC1 | 200 nM |  |
| O=C(CCn1c2c(c(=O)[nH]c1=O)CSCC2)NCC(=O)c1cccc(Br)c1 | 70 nM |  |
| O=C(CCn1c2c(c(=O)[nH]c1=O)CCCCC2)NCC(=O)N1CCN(c2ncccn2)CC1 | 900 nM |  |
| C=CCCc1c(CC=C)c(=O)[nH]c(=O)n1CCC(=O)NCC(=O)N1CCN(c2ncccn2)CC1 | > 5000 nM |  |
| O=C(CCn1c2c(c(=O)[nH]c1=O)CSCC2)NCC(=O)N1CCN(c2ccccc2)CC1 |  | IC50 [5]: 30 nM; clearance [2]: 72.2 mL/min/kg; AUC [3]: 230 ng·h/mL; half-life [4]: 24 min; Solubility [6]: 330 µg/mL (≈ 721 µM); Vss (Rattus norvegicus): 1.39 L/kg |
| Nc1cccnc1N1CCN(C(=O)CNC(=O)CCn2c3c(c(=O)[nH]c2=O)CSCC3)CC1 | 70 nM |  |
| O=C(CCn1c2c(c(=O)[nH]c1=O)CSCC2)NCC(=O)N1CCN(c2ncccc2C(F)(F)F)CC1 | 40 nM | clearance [2]: 71.7 mL/min/kg; AUC [3]: 230 ng·h/mL |
| O=C(CCn1c2c(c(=O)[nH]c1=O)CCCC2)NCC(=O)c1ccc(Br)cc1 | 80 nM |  |
| O=C(CCn1c2c(c(=O)[nH]c1=O)CSCC2)NCC(=O)N1CCN(c2ccccn2)CC1 | 35 nM | clearance [2]: 51.8 mL/min/kg; AUC [3]: 320 ng·h/mL; half-life [4]: 72 min; Vss (Rattus norvegicus): 1.19 L/kg |
| O=C(CCn1c2c(c(=O)[nH]c1=O)CCCC2)NCC(=O)c1ccc2ccccc2c1 |  | clearance [2]: 28.3 mL/min/kg; AUC [3]: 600 ng·h/mL; half-life [4]: 42 min; Vss (Rattus norvegicus): 0.5 L/kg |
| O=C(Cn1c2c(c(=O)[nH]c1=O)CSCC2)NCC(=O)N1CCN(c2ncccn2)CC1 | 150 nM |  |
| COc1ccc(C(=O)CNC(=O)CCn2c3c(c(=O)[nH]c2=O)CSCC3)cc1 | 25 nM |  |
| COc1ccc(C(=O)CNC(=O)CCn2c3c(c(=O)[nH]c2=O)CCCC3)cc1 | 300 nM |  |
